From ChEMBL document CHEMBL3734660, “Inhibitory effect of cytotoxic stilbenes related to resveratrol on the expression of the VEGF, hTERT and c-Myc genes” (Eur J Med Chem, 2015)
Values after ≈ are worked out from the molar mass of the structure shown.

Experiments:
MCF7 = experiment: Cytotoxicity against human MCF7 cells assessed inhibition of cell proliferation after 3 days by MTT assay; conditions: MCF7, 72 h
[1] = Selectivity ratio of IC50 for HEK293 cells to IC50 for human MCF7 cells; assay type: ADME, cell-based; conditions: HEK293 cells versus MCF7 cells, read-out: Ratio IC50
HT-29 [2] = experiment: Inhibition of VEGF protein secretion in human HT-29 cells at 10 ug/mL after 72 hrs by ELISA relative to control; assay type: functional; design: scale not given: the % may be the effect or the level left
HT-29 [3] = experiment: Down regulation of c-Myc gene expression in human HT-29 cells at 10 ug/mL after 48 hrs by RT-qPCR analysis relative to control; assay type: functional
In short: (§1)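 HT-29 or MCF-7 cells grown to 70–80% confluence, serum-starved 24 h, then exposed to compound in DMSO for 48 h; DMSO-only control. Total RNA extracted and transcript measured by RT-qPCR, normalized to β-actin and expressed as percentage of control. At least three measurements; mean ± SEM; one-sample t-test.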

HEK293 = experiment: Cytotoxicity against HEK293 cells assessed inhibition of cell proliferation after 3 days by MTT assay; conditions: Homo sapiens, HEK293, 72 h
HT-29 [4] = experiment: Down regulation of hTERT gene expression in human HT-29 cells at 10 ug/mL after 48 hrs by RT-qPCR analysis relative to control; assay type: functional
In short: as §1

[5] = Selectivity ratio of IC50 for HEK293 cells to IC50 for human HT-29 cells; assay type: ADME, cell-based; conditions: HEK293 cells versus HT-29 cells, read-out: Ratio IC50
HT-29 [6] = experiment: Cytotoxicity against human HT-29 cells assessed inhibition of cell proliferation after 3 days by MTT assay; conditions: HT-29, 72 h
HT-29 [7] = experiment: Down regulation of VEGF gene expression in human HT-29 cells at 10 ug/mL after 48 hrs by RT-qPCR analysis relative to control; assay type: functional
In short: as §1

| Structure (SMILES) | IC50 (MCF7) [µg/mL] | selectivity ratio [1] | Activity (HT-29 [2]) [%] | Activity (HT-29 [3]) [%] | IC50 (HEK293) [µg/mL] | Activity (HT-29 [4]) [%] | selectivity ratio [5] | IC50 (HT-29 [6]) [µg/mL] | Activity (HT-29 [7]) [%] |
| --- | --- | --- | --- | --- | --- | --- | --- | --- | --- |
| Nc1ccc(/C=C/c2ccccc2)cc1 [(E)-4-STYRYLANILINE] | 16 (≈ 81.9 µM) | 0.7 | 78 | 46 | 11.4 (≈ 58.4 µM) | 65 | 2.6 | 4.4 (≈ 22.5 µM) | 24 |
| Oc1ccccc1/C=C/c1ccccc1O | 23 (≈ 108 µM) | 1.1 | – | – | 24.3 (≈ 114 µM) | – | 0.9 | 25 (≈ 118 µM) | – |
| Nc1ccc(/C=C/c2ccc(O)cc2)cc1 | 2.2 (≈ 10.4 µM) | 0.4 | – | – | 0.8 (≈ 3.79 µM) | – | 0.03 | 30.6 (≈ 145 µM) | – |
| Nc1cccc(/C=C/c2cccc(O)c2)c1 | 54 (≈ 256 µM) | > 1.8 | 92 | 54 | > 100 | 58 | > 2.3 | 43 (≈ 204 µM) | 52 |
| COc1cccc(/C=C/c2ccccc2N)c1 | 6.1 (≈ 27.1 µM) | < 0.1 | 51 | 79 | 0.5 (≈ 2.22 µM) | 35 | < 0.1 | 21.2 (≈ 94.1 µM) | 100 |
| COc1cccc(/C=C/c2cccc(O)c2)c1 | 13 (≈ 57.5 µM) | 1.5 | 65 | 59 | 19 (≈ 84 µM) | 41 | 1.6 | 11.5 (≈ 50.8 µM) | 60 |
| COc1cccc(/C=C/c2ccc(O)cc2)c1 [(E)-5-METHOXY-4'-STILBENOL] | 21 (≈ 92.8 µM) | 1.1 | – | – | 24 (≈ 106 µM) | – | 0.9 | 26 (≈ 115 µM) | – |
| COc1ccc(/C=C/c2cccc(O)c2)cc1 | 21 (≈ 92.8 µM) | 1.1 | 73 | 46 | 24 (≈ 106 µM) | 48 | 1.1 | 22 (≈ 97.2 µM) | 38 |
| COc1ccccc1/C=C/c1ccc(N)cc1 | 3.2 (≈ 14.2 µM) | 0.3 | – | – | 1 (≈ 4.44 µM) | – | < 0.1 | 22 (≈ 97.7 µM) | – |
| COc1ccc(/C=C/c2ccccc2N)cc1 | 0.4 (≈ 1.78 µM) | 1.4 | – | – | 0.6 (≈ 2.66 µM) | – | < 0.1 | 73 (≈ 324 µM) | – |
| COc1ccccc1/C=C/c1cccc(N)c1 | 38.7 (≈ 172 µM) | 1.2 | 75 | 45 | 45 (≈ 200 µM) | 52 | 1.8 | 25.3 (≈ 112 µM) | 67 |
| COc1ccc(/C=C/c2cccc(N)c2)cc1 | 23 (≈ 102 µM) | 0.5 | 73 | 100 | 11 (≈ 48.8 µM) | 96 | 0.7 | 16.3 (≈ 72.4 µM) | 89 |
| Nc1cccc(/C=C/c2ccccc2O)c1 | 24.7 (≈ 117 µM) | 3.9 | 76 | 37 | 96 (≈ 454 µM) | 52 | 3.2 | 30.4 (≈ 144 µM) | 38 |
| COc1cccc(/C=C/c2ccc(N)cc2)c1 | 52 (≈ 231 µM) | 0.3 | 74 | 74 | 18 (≈ 79.9 µM) | 81 | 1.1 | 16.1 (≈ 71.5 µM) | 100 |
| COc1cccc(/C=C/c2cccc(N)c2)c1 | 34 (≈ 151 µM) | 0.5 | 73 | 34 | 16 (≈ 71 µM) | 100 | 0.8 | 19.6 (≈ 87 µM) | 23 |
| Nc1ccccc1/C=C/c1ccccc1O | 39 (≈ 185 µM) | 0.7 | – | – | 27 (≈ 128 µM) | – | 0.7 | 36 (≈ 170 µM) | – |
| COc1ccccc1/C=C/c1ccccc1N | > 100 | < 0.1 | – | – | 2.1 (≈ 9.32 µM) | – | < 0.1 | > 100 | – |
| Oc1ccc(/C=C/c2ccc(O)cc2)cc1 [TRANS-4,4'-DIHYDROXYSTILBENE] | 6.8 (≈ 32 µM) | 0.2 | – | – | 1.2 (≈ 5.65 µM) | – | < 0.1 | > 100 | – |
| Nc1ccc(/C=C/c2cccc(O)c2)cc1 | 24.8 (≈ 117 µM) | 1 | – | – | 25 (≈ 118 µM) | – | 0.6 | 42 (≈ 199 µM) | – |

| Structure (SMILES) | IC50 (MCF7) [µg/mL] | selectivity ratio [1] | Activity (HT-29 [2]) [%] | Activity (HT-29 [3]) [%] | IC50 (HEK293) [µg/mL] | Activity (HT-29 [4]) [%] | selectivity ratio [5] | IC50 (HT-29 [6]) [µg/mL] | Activity (HT-29 [7]) [%] |
| --- | --- | --- | --- | --- | --- | --- | --- | --- | --- |
| Nc1ccccc1/C=C/c1ccccc1 | 1.4 (≈ 7.17 µM) | 0.9 | 59 | 100 | 1.3 (≈ 6.66 µM) | 59 | 0.1 | 17 (≈ 87.1 µM) | 100 |
| Oc1ccc(/C=C/c2cccc(O)c2)cc1 [(E)-3,4'-STILBENDIOL] | 23 (≈ 108 µM) | < 0.1 | – | – | 1.1 (≈ 5.18 µM) | – | 0.2 | 6.9 (≈ 32.5 µM) | – |
| COc1cccc(/C=C/c2ccccc2O)c1 | 18 (≈ 79.5 µM) | 1.1 | – | – | 20 (≈ 88.4 µM) | – | 0.8 | 26 (≈ 115 µM) | – |
| CCCCCCCCCCCC(=O)Nc1ccc(/C=C/c2ccccc2)cc1 | 5.8 (≈ 15.4 µM) | 1.7 | – | – | 10 (≈ 26.5 µM) | – | < 0.1 | > 100 | – |
| COc1ccccc1/C=C/c1ccccc1O | 17.9 (≈ 79.1 µM) | 0.8 | – | – | 15 (≈ 66.3 µM) | – | 0.7 | 23 (≈ 102 µM) | – |
| CCCCCCCCCCCC(=O)Nc1cccc(/C=C/c2ccccc2)c1 | 3.5 (≈ 9.27 µM) | 3.3 | – | – | 11.6 (≈ 30.7 µM) | – | < 0.1 | > 100 | – |
| Nc1ccc(/C=C/c2ccccc2O)cc1 | 23 (≈ 109 µM) | 1 | – | – | 21.4 (≈ 101 µM) | – | 0.6 | 37 (≈ 175 µM) | – |
| COc1ccccc1/C=C/c1ccc(O)cc1 | 19 (≈ 84 µM) | 2.2 | 67 | 100 | 41 (≈ 181 µM) | 100 | 1.7 | 24 (≈ 106 µM) | 46 |
| Oc1ccc(/C=C/c2ccccc2O)cc1 | 21 (≈ 98.9 µM) | 0.8 | – | – | 17.5 (≈ 82.5 µM) | – | 0.8 | 22 (≈ 104 µM) | – |
| COc1ccc(/C=C/c2ccc(O)cc2)cc1 | 11.3 (≈ 49.9 µM) | 0.3 | – | – | 3.9 (≈ 17.2 µM) | – | 0.2 | 17.4 (≈ 76.9 µM) | – |
| Nc1ccccc1/C=C/c1cccc(O)c1 | 17 (≈ 80.5 µM) | 1.2 | – | – | 20 (≈ 94.7 µM) | – | 0.7 | 30 (≈ 142 µM) | – |
| Oc1cccc(/C=C/c2ccccc2O)c1 | 20.1 (≈ 94.7 µM) | 0.9 | – | – | 18 (≈ 84.8 µM) | – | 0.7 | 27 (≈ 127 µM) | – |
| Nc1ccccc1/C=C/c1ccc(O)cc1 | 79 (≈ 374 µM) | < 0.1 | – | – | 7 (≈ 33.1 µM) | – | < 0.1 | > 100 | – |
| Nc1cccc(/C=C/c2ccccc2)c1 | 14 (≈ 71.7 µM) | 6 | 77 | 100 | 84 (≈ 430 µM) | 100 | 6.5 | 12.9 (≈ 66.1 µM) | 100 |
| Oc1cccc(/C=C/c2cccc(O)c2)c1 | 21 (≈ 98.9 µM) | 1 | – | – | 21 (≈ 98.9 µM) | – | 0.8 | 25.9 (≈ 122 µM) | – |
| COc1ccccc1/C=C/c1cccc(O)c1 | 24.3 (≈ 107 µM) | 1 | 69 | 100 | 24 (≈ 106 µM) | 52 | 1.4 | 17 (≈ 75.1 µM) | 77 |
| COc1ccc(/C=C/c2ccccc2O)cc1 [2-hydroxy-4'-methoxystilbene] | 17 (≈ 75.1 µM) | 1.2 | 69 | 58 | 21 (≈ 92.8 µM) | 72 | 2.1 | 10 (≈ 44.2 µM) | 41 |
| CCCCCCCCCCCC(=O)Nc1ccccc1/C=C/c1ccccc1 | 12 (≈ 31.8 µM) | 1.3 | 79 | 45 | 16 (≈ 42.4 µM) | 53 | 6.4 | 2.5 (≈ 6.62 µM) | 37 |
| Nc1cccc(/C=C/c2ccc(O)cc2)c1 | 6 (≈ 28.4 µM) | 1.2 | – | – | 7 (≈ 33.1 µM) | – | 0.1 | 51 (≈ 241 µM) | – |
